XBP1 UPR activ – activators of adaptive XBP1 UPR arm, primary screen, cell-based, CHO-XBP1 luciferase reporter, luminescence, uHTS; IRE1-XBP1 UPR activation; percent of tunicamycin response, DMSO as zero; 330,000 tested, 0.33% active; AID 463104, 2010; activation, % at 20 µM;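 active = versus positive control, 20 µM dose yields 30% or more activation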
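Assay system: IRE1-XBP1 luciferase reporter CHO line. Input: 1000 cells/well. Buffer or medium: F12 with 10% serum. Doses: 20 µM, 1% DMSO. Times: overnight seeding at 37 °C, 6 h compound treatment at 37 °C. Technique: Steady-Glo luciferase glow luminescence, 10 min after reagent addition.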
TLR9-MyD88 inh – inhibitors of TLR9-MyD88 association in cells, primary screen, cell-based, CHO, BLA complementation, fluorescence; CCF4 FRET ratio; 340,000 tested, 0.21% active; Toll-like receptor 9 (Homo sapiens) + Myeloid differentiation primary response protein …; inhibition, % at 4.98 µM; AID 504734, 2011;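 active = inhibition above the mean over all tested compounds plus 3 SD, cut at about 21% in these data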
TLR4-MyD88 BLA – inhibitors of TLR4-MyD88 association in cells, primary screen, cell-based, HeLa CL3-4, BLA complementation, FRET ratio; Toll-like receptor 4 (Homo sapiens) + Myeloid differentiation primary response protein …; HeLa CL3-4 TLR4/MyD88 BLA complementation; inhibition, % at 8.4 µM; 200,000 tested, 0.18% active; AID 861, 2007; in the data active = inhibition above about 25%
Target sequence (O00206 whole entry, looked up): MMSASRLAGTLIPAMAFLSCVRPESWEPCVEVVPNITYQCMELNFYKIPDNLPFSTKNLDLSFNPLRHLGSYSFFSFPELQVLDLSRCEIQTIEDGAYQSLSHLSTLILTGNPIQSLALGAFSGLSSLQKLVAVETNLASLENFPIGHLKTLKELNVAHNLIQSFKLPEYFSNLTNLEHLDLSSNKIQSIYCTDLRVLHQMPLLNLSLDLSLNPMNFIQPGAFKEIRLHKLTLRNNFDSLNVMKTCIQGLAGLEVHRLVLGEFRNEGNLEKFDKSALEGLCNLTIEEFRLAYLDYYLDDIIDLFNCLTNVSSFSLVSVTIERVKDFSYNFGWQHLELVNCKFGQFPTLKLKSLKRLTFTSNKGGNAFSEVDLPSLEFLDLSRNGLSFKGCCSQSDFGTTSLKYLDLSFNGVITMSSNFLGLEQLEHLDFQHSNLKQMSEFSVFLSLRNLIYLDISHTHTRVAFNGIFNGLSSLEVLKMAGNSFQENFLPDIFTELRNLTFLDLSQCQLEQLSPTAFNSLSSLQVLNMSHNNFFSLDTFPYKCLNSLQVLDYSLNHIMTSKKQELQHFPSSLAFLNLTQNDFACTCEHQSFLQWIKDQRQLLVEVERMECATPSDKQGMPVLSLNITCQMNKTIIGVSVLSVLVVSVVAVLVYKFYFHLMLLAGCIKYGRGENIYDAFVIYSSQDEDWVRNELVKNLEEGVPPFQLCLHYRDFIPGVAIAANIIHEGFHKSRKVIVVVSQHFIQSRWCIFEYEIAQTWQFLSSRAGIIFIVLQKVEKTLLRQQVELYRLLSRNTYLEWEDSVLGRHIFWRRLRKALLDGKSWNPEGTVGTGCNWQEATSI
Target sequence (Q99836 whole entry, looked up): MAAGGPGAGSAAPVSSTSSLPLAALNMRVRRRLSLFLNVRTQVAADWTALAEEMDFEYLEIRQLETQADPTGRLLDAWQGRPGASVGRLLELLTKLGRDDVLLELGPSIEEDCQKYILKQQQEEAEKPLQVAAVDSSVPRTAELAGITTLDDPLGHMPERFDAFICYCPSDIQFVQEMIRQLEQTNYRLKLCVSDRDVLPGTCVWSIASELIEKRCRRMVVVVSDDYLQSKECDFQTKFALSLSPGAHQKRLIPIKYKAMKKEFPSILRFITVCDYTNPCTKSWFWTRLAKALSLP
CHOP UPR activ – activators of apoptotic CHOP UPR arm, primary screen, cell-based, CHO-CHOP luciferase reporter, luminescence, uHTS; UPR activation; percent of tunicamycin response over DMSO baseline; activation, % at 10 µM; 330,000 tested, 0.34% active; AID 449763, 2010;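 active = at 10 µM dose, activation of 40% or more, normalized to positive control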
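measured by = luciferase luminescence | assay system = CHO-CHOP cells, stable luciferase reporter of PERK-eIF2a-CHOP signalling | amount = 500 reporter cells seeded per well | timing = 6 h compound exposure at 37 °C after overnight seeding | controls = positive tunicamycin 10 µg/mL, negative DMSO alone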
NOD2 RIPK2 PPI – NOD2-RIPK2 binding disruptors in cells, primary screen, fluorescence, CHO cells, BLA complementation | AID 624267, 2012 | inhibition, % at 4.98 µM | CCF4 ratio | 360,000 tested, 0.38% active | Receptor-interacting serine/threonine-protein kinase 2 (Homo sapiens), O43353; in the data active = inhibition above about 21%
CHOP inh – inhibitors of CHOP promoter induction, primary screen, cell-based, unfolded protein response, luciferase reporter; CHO-K1 CHOP-promoter luciferase, tunicamycin-induced, 15-18 h; inhibition, % at 10 µM; 220,000 tested, 3.8% active; AID 2732, 2010;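 active = compounds that reduced the stress-induced luciferase reporter signal by more than about 70% of percent inhibition, limit read from the data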
A number is an active result; 0 = inactive; - = no result given. The entries come from a sample that favours hits as a whole.

SMILES	XBP1 UPR activ	TLR9-MyD88 inh	TLR4-MyD88 BLA	CHOP UPR activ	NOD2 RIPK2 PPI	CHOP inh
C[C@H]1COc2cc(N3CCC[C@@H]3CO)ccc2S(=O)(=O)N1	-	-	-	-	0	-
COCCn1c(=NC(=O)c2cc(Cl)sc2Cl)sc2cc(S(N)(=O)=O)ccc21	0	0	0	0	0	81.4
CCN1C(=O)c2cccc3c(NS(=O)(=O)c4ccc(NC(C)=O)cc4)ccc1c23	0	0	0	0	0	0
CC(=O)Nc1ccc(NC(=O)c2ccc(Cn3cc(Cl)cn3)cc2)cc1	0	0	0	0	0	92.1
O=C(NC1=C(Nc2ccc(Cl)cc2)C(=O)c2ccccc2C1=O)c1ccccc1	0	0	0	0	0	0
Cc1ccc(N(C(=O)CNC(=O)c2ccco2)C(C(=O)NC2CCCC2)c2ccncc2)cc1F (stereo not given)	0	0	-	0	0	-
CCOC(=O)c1c(NC(=O)CC2Nc3ccccc3NC2=O)sc(C)c1C (stereo not given)	0	0	0	0	0	0
CCCS(=O)(=O)NC(=O)C1(C)CCCN(C(=O)c2cccnc2Oc2ccccc2)C1 (stereo not given)	-	-	-	-	0	-
CC(C)CSc1nc2c(c(=O)[nH]c(=O)n2C)n1CC(O)COc1cccc2ccccc12 (stereo not given)	-	0	0	-	0	79.6
CSCCC(NC(=O)C12CC3CC(CC(C3)C1)C2)C(=O)OCC(=O)c1ccc(Cl)cc1 (stereo not given)	0	0	0	0	0	75
CCOC(=O)C1(C)CCN1C(=O)c1cccnc1Oc1ccccc1 (stereo not given)	-	-	-	-	0	-
COc1ccc(S(=O)(=O)N2CCCCC2)cc1C(=O)Nc1cc(C)on1	0	0	-	0	0	-
O=C(Nc1ccccc1)c1cc(C2CCCCN2S(=O)(=O)Cc2cccc(C(F)(F)F)c2)on1 (stereo not given)	-	-	-	-	0	-
Cc1ccc(NC(=O)CCCSc2nc3ccccc3[nH]2)cc1	0	0	0	0	0	0
CCOc1ccccc1N1CCN(C2=C(NS(=O)(=O)c3cccs3)C(=O)c3ccccc3C2=O)CC1	0	0	0	0	0	71
C[C@H]1CN([C@@H](C)CO)C(=O)CCCn2nncc2CO[C@H]1CN(C)C(=O)Nc1ccc2c(c1)OCO2	-	0	-	-	0	-
Fc1ccc2[nH]c3c(N4CCc5ccccc5C4)ncnc3c2c1	0	-	-	0	0	73
Cc1ccc(-c2nnc(SCC(=O)Nc3nc4c(s3)CCCC4)n2C)cc1	0	0	0	0	0	0
Cc1ccc(NC(=O)COC(=O)CC2CCCC2)cc1Cl	0	0	0	0	0	72
CCN(c1ccccc1)S(=O)(=O)c1ccc(C(=O)N2CCN(c3ccccc3F)CC2)cc1	-	0	-	-	0	-
COC(=O)c1cc(N2C(=O)C3C(C2=O)C2(C)C=CC3(C)O2)ccc1Cl (stereo not given)	0	-	0	0	-	74.6
CC(C)(O)C(=O)NNC(=S)Nc1cccc(C(F)(F)F)c1	0	0	0	0	0	0
Cc1cc(C)c2c(=O)n(CC(=O)Nc3cccc(F)c3)sc2n1	0	0	-	0	0	0
Cc1cc(NC(=O)CSc2nc3ccccc3c(=O)n2Cc2ccc(F)cc2)no1	0	0	0	0	0	78
COC(=O)c1cn(N(C)c2ncc(C(F)(F)F)cc2Cl)c(=O)c2ccccc12	0	0	0	0	0	0
SMILES	XBP1 UPR activ	TLR9-MyD88 inh	TLR4-MyD88 BLA	CHOP UPR activ	NOD2 RIPK2 PPI	CHOP inh
COc1ccc(-c2nc(-c3ccc(O)cc3O)cs2)cc1OC	-	0	0	-	0	85
COc1ccc(C(CC(=O)c2ccccc2)CC(=O)c2ccccc2)cc1	0	0	-	0	0	0
CN(C)S(=O)(=O)c1ccc(N2CCCC2)c(C(=O)Nc2nc3c(ccc4ccccc43)s2)c1	0	0	0	0	0	0
CC(C)NC(=O)c1cc(C2CCCCN2C(=O)c2ccccc2)on1 (stereo not given)	-	-	-	-	0	-
O=C(O)c1ccc(S(=O)(=O)N2CCCCCCC2)cc1	-	0	-	-	0	-
CN1C(=O)CSC1=NC12CC3CC(CC(C3)C1)C2	0	0	0	0	0	72.7
Cn1c(C(=O)N2CCN(c3cccc(C(F)(F)F)c3)CC2)cc2sccc21	0	0	0	0	0	72.4
Cc1ccc(C(=O)CN2C(=O)c3ccccc3S2(=O)=O)cc1	0	0	-	0	0	87
Cc1cc(C)c2c(N)c(C(=O)Nc3ncc(C)s3)sc2n1	0	0	0	0	0	96
CC(=O)c1ccccc1OCC(O)CN1CCN(C(c2ccccc2)c2ccccc2)CC1 (stereo not given)	0	0	0	0	0	75.4
Cc1cc(C)cc(N(CC(=O)N2CCN(c3ccccc3)CC2)S(=O)(=O)c2c(C)noc2C)c1	0	0	0	0	0	76
C/C(=N\Nc1cc(C)nc(-c2ccccc2O)n1)c1ccccc1	0	0	0	0	0	0
O=C(O)CN1C(=O)C2C3CCC(C3)C2C1=O (stereo not given)	-	0	-	-	0	-
O=C(NCc1ccccn1)c1ccccc1OCc1ccccc1Cl	-	0	-	-	0	-
N[C@H](CCC(=O)NCS(=O)(=O)O)C(=O)O	-	-	-	-	-	0
COc1ccc(Oc2nc3ccccc3nc2C(F)(F)F)cc1	0	0	0	0	0	70
Cc1ccc(CSc2nc3c(c(=O)[nH]c(=O)n3C)n2CCC(C)C)cc1	0	0	0	0	0	106.0
O=C1c2ccccc2-c2nnc(-c3ccccc3)cc21	0	0	0	0	0	73
C=C(C)C1CC=C(C)/C(=N/NC(=O)COc2ccc(Cl)cc2)C1 (stereo not given)	0	0	0	0	0	86
COc1ccc(-c2csc(C(NC(C)=O)c3cccc(F)c3)n2)cn1 (stereo not given)	-	-	-	-	0	-
Fc1ccc(Oc2nc(-c3ccccc3)nnc2C(F)(F)F)cc1	0	0	0	0	0	0
O=c1[nH]c(Cn2nnc(-c3ccccc3)n2)nc2scc(-c3ccccc3)c12	0	0	0	0	0	89
CN1CCN(c2ncnc3c2ncn3[C@H]2CN(Cc3ccncc3)C[C@@H](CO)O2)CC1	-	-	-	-	0	-

Screening results: PubChem, several laboratories
